{"source": "ChEMBL document CHEMBL1629654", "about": "“Breakthrough Aspergillus fumigatus and Candida albicans double infection during caspofungin treatment: laboratory characteristics and implication for susceptibility testing” (2009)", "key": {"[1]": {"system": "Candida albicans", "test": "Antimicrobial activity against Candida albicans isolate S at 25 ug/ml grown on Muller-Hinton agar medium after 48 hrs by disk diffusion method", "assay_type": "functional", "in_short": "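Disk diffusion on 90-mm RPMI 1640 with 2% glucose agar or on Mueller-Hinton agar. Plates were swabbed in three directions with a yeast suspension of 1–5 × 10^6 cells/ml. Paper disks (6 mm) held 1, 5 or 25 µg drug. Zone diameters were read at 24 and 48 h; values are means of two experiments.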"}, "[2]": {"system": "Candida tropicalis", "test": "Antimicrobial activity against Candida tropicalis after 48 hrs by 80% endpoint M27-A2 method", "assay_type": "functional"}, "[3]": {"system": "Pichia kudriavzevii", "test": "Antimicrobial activity against Candida krusei after 24 hrs by M27-A3 method", "assay_type": "functional"}, "[4]": {"system": "Candida albicans", "test": "Antimicrobial activity against Candida albicans isolate C at 2 ug/ml after 48 hrs by agar dilution method", "assay_type": "functional, organism-based", "in_short": "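Agar dilution on Sabouraud agar with caspofungin at 0, 0.5, 1 and 2 per ml. Isolates were subcultured 2 days on CHROMagar. Suspensions of 1×10^6 to 5×10^6 CFU/ml in sterile water were diluted 1,500-fold, and approximately 3 to 15 cells were spread per agar surface. Growth or no growth was scored, with repeated testing.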"}, "[5]": {"system": "Candida albicans", "test": "Antimicrobial activity against Candida albicans obtained from urine of patient 29 days after admission by EUCAST microdilution method", "assay_type": "functional", "conditions": "696 h", "in_short": "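EUCAST broth microdilution, plates read spectrophotometrically at 490 nm. MIC is the lowest dilution giving 50% growth inhibition. C. krusei […] control included in each run.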"}, "[6]": {"system": "Candida albicans", "test": "Antimicrobial activity against Candida albicans isolate R infected in NMRI mouse assessed as decrease in kidney bacterial burden at 6 mg/kg, ip measured on day 4", "assay_type": "functional, organism-based", "design": "dose 6 mg/kg", "in_short": "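NMRI mice (26 to 30 g), seven per group, were infected intravenously on day 0 with 1×10^5 CFU. They received caspofungin ip on days 1 to 3 in 0.5 ml; saline-treated mice served as controls. On day 4 the kidneys were removed and homogenized, and 10-fold dilutions were spot plated. Results are log10 CFU/ml homogenate (detection limit 50 CFU/ml), compared by Mann-Whitney test.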"}}, "note": "Activity calls are given as the source filed them. The calls are words filed in the database; no cut-off is given here."}
{"smiles": "CC[C@H](C)C[C@H](C)CCCCCCCCC(=O)N[C@H]1C[C@@H](O)[C@@H](NCCN)NC(=O)[C@@H]2[C@@H](O)CCN2C(=O)[C@H]([C@H](O)CCN)NC(=O)[C@H]([C@H](O)[C@@H](O)c2ccc(O)cc2)NC(=O)[C@@H]2C[C@@H](O)CN2C(=O)[C@H]([C@@H](C)O)NC1=O", "note": "[CASPOFUNGIN]", "values": [{"measurement": "inhibition zone (IZ)", "setting": "[1]", "result": 24.9, "unit": "mm"}, {"measurement": "MIC90", "setting": "[2]", "result": 0.5, "unit": "µg/mL"}, {"measurement": "MIC90", "setting": "[3]", "result": 0.25, "unit": "µg/mL"}, {"measurement": "growth inhibition (GI)", "setting": "[4]", "result": "Active"}, {"measurement": "MIC", "setting": "[5]", "result": 0.25, "unit": "µg/mL"}, {"measurement": "Activity", "setting": "[6]", "result": "inactive"}]}
